Laboratory results taken from ChEMBL document CHEMBL1671716, “Antimicrobial susceptibility patterns for recent clinical isolates of anaerobic bacteria in South Korea” (2010).
In brackets after ≈: the same amount, converted by molar mass.

Columns and labels:
Anaerococcus prevotii [1] = assay: Antimicrobial activity against Anaerococcus prevotii after 48 hrs by agar dilution method; assay type: functional
Outline: (§1)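 MICs on clinical anaerobe isolates by the CLSI agar dilution method. Inoculum of 10^5 CFU applied with a Steers replicator. Plates incubated 48 h at 37°C in an anaerobic chamber.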

Schaalia odontolytica [2] = assay: Antimicrobial activity against Actinomyces odontolyticus assessed as percent resistant isolates after 48 hrs by agar dilution method; assay type: functional
Outline: (§2)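 CLSI agar dilution on recent Korean clinical anaerobe isolates. Inoculum 10^5 CFU per spot by replicator. Plates incubated in an anaerobic chamber at 37°C for 48 h. For piperacillin plus tazobactam, tazobactam was held constant at 4 μg/ml. Resistance and susceptibility rates derived from MICs.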

Bacteroides ovatus = assay: Antimicrobial activity against Bacteroides ovatus after 48 hrs by agar dilution method; assay type: functional; outline: as §1
[3] = tested on: Bifidobacterium adolescentis; assay: Antimicrobial activity against Bifidobacterium adolescentis after 48 hrs by agar dilution method; assay type: functional; outline: as §1
Eubacterium sp. [4] = assay: Antimicrobial activity against Eubacterium sp. assessed as percent resistant isolates after 48 hrs by agar dilution method; assay type: functional; outline: as §2
Anaerococcus prevotii [5] = assay: Antimicrobial activity against Anaerococcus prevotii assessed as percent susceptible isolates after 48 hrs by agar dilution method; assay type: functional
[6] = tested on: Bifidobacterium adolescentis; assay: Antimicrobial activity against Bifidobacterium adolescentis assessed as percent resistant isolates after 48 hrs by agar dilution method; assay type: functional; outline: as §2
Eubacterium sp. [7] = assay: Antimicrobial activity against Eubacterium sp. after 48 hrs by agar dilution method; assay type: functional
Outline: (§3)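 CLSI agar dilution (M11-A7); inoculum 10^5 CFU applied by replicator; plates incubated anaerobically 48 h at 37°C. For piperacillin-tazobactam, tazobactam held constant at 4 μg/ml.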

Actinomyces israelii = assay: Antimicrobial activity against Actinomyces israelii assessed as percent resistant isolates after 48 hrs by agar dilution method; assay type: functional; outline: as §2
Clostridium perfringens [8] = assay: Antimicrobial activity against Clostridium perfringens assessed as percent susceptible isolates after 48 hrs by agar dilution method; assay type: functional
Prevotella bivia [9] = assay: Antimicrobial activity against Prevotella bivia assessed as percent susceptible isolates after 48 hrs by agar dilution method; assay type: functional; outline: as §3
Schaalia meyeri = assay: Antimicrobial activity against Actinomyces meyeri assessed as percent resistant isolates after 48 hrs by agar dilution method; assay type: functional; outline: as §2
Bacteroides caccae [10] = assay: Antimicrobial activity against Bacteroides caccae after 48 hrs by agar dilution method; assay type: functional; outline: as §1
[11] = tested on: Bacteroides thetaiotaomicron; assay: Antimicrobial activity against Bacteroides thetaiotaomicron assessed as percent resistant isolates after 48 hrs by agar dilution method; assay type: functional; outline: as §2
Prevotella bivia [12] = assay: Antimicrobial activity against Prevotella bivia assessed as percent resistant isolates after 48 hrs by agar dilution method; assay type: functional; outline: as §2
Eggerthella lenta [13] = assay: Antimicrobial activity against Eubacterium lentum after 48 hrs by agar dilution method; assay type: functional; outline: as §3
Prevotella intermedia [14] = assay: Antimicrobial activity against Prevotella intermedia assessed as percent resistant isolates after 48 hrs by agar dilution method; assay type: functional; outline: as §2
Clostridium perfringens [15] = assay: Antimicrobial activity against Clostridium perfringens after 48 hrs by agar dilution method; assay type: functional
Parvimonas micra = assay: Antimicrobial activity against Peptostreptococcus micros assessed as percent susceptible isolates after 48 hrs by agar dilution method; assay type: functional; outline: as §2
[16] = tested on: Peptoniphilus asaccharolyticus; assay: Antimicrobial activity against Peptoniphilus asaccharolyticus assessed as percent susceptible isolates after 48 hrs by agar dilution method; assay type: functional; outline: as §3
[17] = tested on: Peptostreptococcus anaerobius; assay: Antimicrobial activity against Peptostreptococcus anaerobius after 48 hrs by agar dilution method; assay type: functional; outline: as §3
Clostridioides difficile [18] = assay: Antimicrobial activity against Clostridium difficile assessed as percent resistant isolates after 48 hrs by agar dilution method; assay type: functional
Clostridioides difficile [19] = assay: Antimicrobial activity against Clostridium difficile assessed as percent susceptible isolates after 48 hrs by agar dilution method; assay type: functional
[20] = tested on: Peptoniphilus asaccharolyticus; assay: Antimicrobial activity against Peptoniphilus asaccharolyticus assessed as percent resistant isolates after 48 hrs by agar dilution method; assay type: functional; outline: as §2
[21] = tested on: Bifidobacterium adolescentis; assay: Antimicrobial activity against Bifidobacterium adolescentis assessed as percent susceptible isolates after 48 hrs by agar dilution method; assay type: functional
Bifidobacterium sp. [22] = assay: Antimicrobial activity against Bifidobacterium sp. assessed as percent resistant isolates after 48 hrs by agar dilution method; assay type: functional; outline: as §2
Finegoldia magna [23] = assay: Antimicrobial activity against Finegoldia magna after 48 hrs by agar dilution method; assay type: functional; outline: as §3
[24] = tested on: Parabacteroides distasonis; assay: Antimicrobial activity against Bacteroides distasonis assessed as percent susceptible isolates after 48 hrs by agar dilution method; assay type: functional
Prevotella buccae = assay: Antimicrobial activity against Prevotella buccae assessed as percent resistant isolates after 48 hrs by agar dilution method; assay type: functional, Segatella buccae; outline: as §2
Hoylesella oralis = assay: Antimicrobial activity against Prevotella oralis assessed as percent resistant isolates after 48 hrs by agar dilution method; assay type: functional; outline: as §2
Anaerococcus prevotii [25] = assay: Antimicrobial activity against Anaerococcus prevotii assessed as percent resistant isolates after 48 hrs by agar dilution method; assay type: functional; outline: as §2
Eggerthella lenta [26] = assay: Antimicrobial activity against Eubacterium lentum assessed as percent susceptible isolates after 48 hrs by agar dilution method; assay type: functional; outline: as §3
Prevotella intermedia [27] = assay: Antimicrobial activity against Prevotella intermedia assessed as percent susceptible isolates after 48 hrs by agar dilution method; assay type: functional; outline: as §3
Schaalia odontolytica [28] = assay: Antimicrobial activity against Actinomyces odontolyticus assessed as percent susceptible isolates after 48 hrs by agar dilution method; assay type: functional
Bifidobacterium sp. [29] = assay: Antimicrobial activity against Bifidobacterium sp. after 48 hrs by agar dilution method; assay type: functional; outline: as §1
Actinomyces naeslundii = assay: Antimicrobial activity against Actinomyces naeslundii assessed as percent susceptible isolates after 48 hrs by agar dilution method; assay type: functional
Eubacterium sp. [30] = assay: Antimicrobial activity against Eubacterium sp. assessed as percent susceptible isolates after 48 hrs by agar dilution method; assay type: functional; outline: as §3
Fusobacterium varium = assay: Antimicrobial activity against Fusobacterium varium after 48 hrs by agar dilution method; assay type: functional; outline: as §3
[31] = tested on: Peptoniphilus asaccharolyticus; assay: Antimicrobial activity against Peptoniphilus asaccharolyticus after 48 hrs by agar dilution method; assay type: functional; outline: as §3
Phocaeicola vulgatus = assay: Antimicrobial activity against Bacteroides vulgatus after 48 hrs by agar dilution method; assay type: functional; outline: as §1
Schaalia odontolytica [32] = assay: Antimicrobial activity against Actinomyces odontolyticus after 48 hrs by agar dilution method; assay type: functional; outline: as §1
Bacteroides caccae [33] = assay: Antimicrobial activity against Bacteroides caccae assessed as percent resistant isolates after 48 hrs by agar dilution method; assay type: functional; outline: as §2
[34] = tested on: Bacteroides thetaiotaomicron; assay: Antimicrobial activity against Bacteroides thetaiotaomicron after 48 hrs by agar dilution method; assay type: functional; outline: as §1
Eggerthella lenta [35] = assay: Antimicrobial activity against Eubacterium lentum assessed as percent resistant isolates after 48 hrs by agar dilution method; assay type: functional; outline: as §2
Clostridioides difficile [36] = assay: Antimicrobial activity against Clostridium difficile after 48 hrs by agar dilution method; assay type: functional
Bacteroides caccae [37] = assay: Antimicrobial activity against Bacteroides caccae assessed as percent susceptible isolates after 48 hrs by agar dilution method; assay type: functional
Finegoldia magna [38] = assay: Antimicrobial activity against Finegoldia magna assessed as percent resistant isolates after 48 hrs by agar dilution method; assay type: functional; outline: as §2
Fusobacterium necrogenes = assay: Antimicrobial activity against Fusobacterium necrogenes after 48 hrs by agar dilution method; assay type: functional; outline: as §3

Structure (SMILES): C[C@@H](O)[C@H]1C(=O)N2C(C(=O)O)=C(SCCNC=N)C[C@H]12 [IMIPENEM ANHYDROUS]
- MIC50 (Anaerococcus prevotii [1]): 0.06 µg/mL (≈ 0.2 µM)
- MIC90 (Anaerococcus prevotii [1]): 0.25 µg/mL (≈ 0.835 µM)
- Activity (Schaalia odontolytica [2]): 0%
- MIC50 (Bacteroides ovatus): 0.5 µg/mL (≈ 1.67 µM)
- MIC90 (Bacteroides ovatus): 4 µg/mL (≈ 13.4 µM)
- MIC50 [3]: 0.06 µg/mL (≈ 0.2 µM)
- MIC90 [3]: 0.5 µg/mL (≈ 1.67 µM)
- Activity (Eubacterium sp. [4]): 0%
- Activity (Anaerococcus prevotii [5]): 100%
- Activity [6]: 15%
- MIC50 (Eubacterium sp. [7]): 0.06 µg/mL (≈ 0.2 µM)
- MIC90 (Eubacterium sp. [7]): 0.5 µg/mL (≈ 1.67 µM)
- Activity (Actinomyces israelii): 0%
- Activity (Clostridium perfringens [8]): 100%
- Activity (Prevotella bivia [9]): 100%
- Activity (Schaalia meyeri): 0%
- MIC50 (Bacteroides caccae [10]): 0.5 µg/mL (≈ 1.67 µM)
- MIC90 (Bacteroides caccae [10]): 4 µg/mL (≈ 13.4 µM)
- Activity [11]: 4%
- Activity (Prevotella bivia [12]): 0%
- MIC50 (Eggerthella lenta [13]): 0.06 µg/mL (≈ 0.2 µM)
- MIC90 (Eggerthella lenta [13]): 0.5 µg/mL (≈ 1.67 µM)
- Activity (Prevotella intermedia [14]): 0%
- MIC50 (Clostridium perfringens [15]): 0.125 µg/mL (≈ 0.418 µM)
- MIC90 (Clostridium perfringens [15]): 0.125 µg/mL (≈ 0.418 µM)
- Activity (Parvimonas micra): 0%
- Activity [16]: 100%
- MIC50 [17]: 0.125 µg/mL (≈ 0.418 µM)
- MIC90 [17]: 2 µg/mL (≈ 6.68 µM)
- Activity (Clostridioides difficile [18]): 8%
- Activity (Clostridioides difficile [19]): 58%
- Activity [20]: 0%
- Activity [21]: 100%
- Activity (Bifidobacterium sp. [22]): 0%
- MIC50 (Finegoldia magna [23]): 0.06 µg/mL (≈ 0.2 µM)
- MIC90 (Finegoldia magna [23]): 0.125 µg/mL (≈ 0.418 µM)
- Activity [24]: 95%
- Activity (Prevotella buccae): 0%
- Activity (Hoylesella oralis): 0%
- Activity (Anaerococcus prevotii [25]): 0%
- Activity (Eggerthella lenta [26]): 100%
- Activity (Prevotella intermedia [27]): 100%
- Activity (Schaalia odontolytica [28]): 100%
- MIC50 (Bifidobacterium sp. [29]): 0.06 µg/mL (≈ 0.2 µM)
- MIC90 (Bifidobacterium sp. [29]): 0.5 µg/mL (≈ 1.67 µM)
- Activity (Actinomyces naeslundii): 100%
- Activity (Eubacterium sp. [30]): 100%
- MIC (Fusobacterium varium): 0.02 µg/mL (≈ 0.0668 µM)
- MIC50 [31]: ≤ 0.008 µg/mL
- MIC90 [31]: 0.03 µg/mL (≈ 0.1 µM)
- MIC50 (Phocaeicola vulgatus): 0.5 µg/mL (≈ 1.67 µM)
- MIC90 (Phocaeicola vulgatus): 4 µg/mL (≈ 13.4 µM)
- MIC50 (Schaalia odontolytica [32]): 0.06 µg/mL (≈ 0.2 µM)
- MIC90 (Schaalia odontolytica [32]): 0.5 µg/mL (≈ 1.67 µM)
- Activity (Bacteroides caccae [33]): 4%
- MIC50 [34]: 0.5 µg/mL (≈ 1.67 µM)
- MIC90 [34]: 4 µg/mL (≈ 13.4 µM)
- Activity (Eggerthella lenta [35]): 0%
- MIC50 (Clostridioides difficile [36]): 4 µg/mL (≈ 13.4 µM)
- MIC90 (Clostridioides difficile [36]): 8 µg/mL (≈ 26.7 µM)
- Activity (Bacteroides caccae [37]): 95%
- Activity (Finegoldia magna [38]): 0%
- MIC (Fusobacterium necrogenes): 0.02 µg/mL (≈ 0.0668 µM)
